# Measured values reported in ChEMBL document CHEMBL4118039, “Inflammation Modulatory Phorbol Esters from the Seeds of Aquilaria malaccensis” (J Nat Prod, 2017).
# What was measured:
# [1] = test system: Neutrophil; assay: Proinflammatory activity in human neutrophils assessed as superoxide anion generation at 10 uM incubated for 5 mins by spectrophotometric method relative to control; format: ADME, cell-based
# How it was run: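 Neutrophils at 3 × 10^5/mL in Ca2+-free HBSS pH 7.4, supplemented with 0.5 mg/mL ferricytochrome c and 1 mM Ca2+. Equilibrated 2 min at 37 °C, then exposed to compound at 10 μM for 5 min without fMLF/CB. SOD-inhibitable cytochrome c reduction followed continuously at 550 nm with stirring; expressed versus fMLF/CB-activated response as 100%. Means ± SEM, n = 3−5.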
# [2] = test system: HepG2; assay: Cytotoxicity against human HepG2 cells assessed as reduction in cell viability after 72 hrs by MTT assay; format: functional, cell-based; details: HepG2, 72 h
# [3] = test system: A549; assay: Cytotoxicity against human A549 cells assessed as reduction in cell viability after 72 hrs by MTT assay; format: functional, cell-based; details: A549, 72 h
# [4] = test system: Neutrophil; assay: Anti-inflammatory activity in human neutrophils assessed as inhibition of fMLF/CB-induced elastase release by measuring degranulation of azurophilic granules using MeOSuc-Ala-Ala-ProVal-p-nitroanilide as substrate preincubated for 5 mins followed by CB/fMLF stimulation; format: functional, cell-based
# How it was run: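 Neutrophils from human blood (dextran sedimentation, Ficoll-Hypaque, hypotonic lysis of red cells; >98% viable by trypan blue) held in Ca2+-free HBSS pH 7.4 at 4 °C. Cells at 3 × 10^5/mL with 100 μM substrate, 2 min at 37 °C, compound 5 min, then fMLF 100 nM/CB 0.5 μg/mL. A405 followed continuously. Expressed as % of drug-free fMLF/CB control; three repeats.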
# [5] = test system: Neutrophil; assay: Anti-inflammatory activity in human neutrophils assessed as inhibition of fMLF/CB-induced superoxide anion generation preincubated for 5 mins followed by CB stimulation for 3 mins and subsequent fMLF stimulation for 10 mins by spectrophotometric method; format: functional, cell-based
# How it was run: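 Same neutrophil preparation. Cells at 3 × 10^5/mL with 0.5 mg/mL ferricytochrome c and 1 mM Ca2+, 2 min at 37 °C, then compound or DMSO 5 min, CB 1 μg/mL 3 min, fMLF 100 nM 10 min. SOD-inhibitable cytochrome c reduction read continuously at 550 nm with stirring. Means ± SEM, n = 3−5.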
# [6] = test system: Neutrophil; assay: Proinflammatory activity in human neutrophils assessed as elastase release by measuring degranulation of azurophilic granules using MeOSuc-Ala-Ala-ProVal-p-nitroanilide as substrate incubated for 5 mins relative to control; format: cell-based
# How it was run: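 Neutrophils isolated from human blood by dextran sedimentation, Ficoll-Hypaque centrifugation and hypotonic erythrocyte lysis, >98% viable by trypan blue, held in Ca2+-free HBSS pH 7.4 at 4 °C. Cells at 3 × 10^5/mL with 100 μM substrate, equilibrated 2 min at 37 °C, then compound at 10 μM for 5 min without fMLF/CB. A405 monitored continuously; expressed versus fMLF/CB-stimulated release taken as 100%.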
# [7] = test system: Neutrophil; assay: Proinflammatory activity in human neutrophils assessed as superoxide anion generation at 10 uM preincubated for 5 mins followed by CB addition measured after 3 mins by spectrophotometric method relative to control; format: ADME, cell-based; details: 0.05 h
# How it was run: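 Cytochrome c reduction at 550 nm as above (0.5 mg/mL ferricytochrome c, 1 mM Ca2+, 37 °C, 3 × 10^5 neutrophils/mL). Compound 10 μM given without fMLF/CB stimulation, or with CB only. Expressed relative to the fMLF/CB response taken as 100%. Means ± SEM, n = 3−5.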
IC50 [4],IC50 [5],Activity [7],SMILES,Activity [1],IC50 [2],IC50 [3],Activity [6]
> 10 µM,> 10 µM,,CCCCCCCC/C=C\CCCCCCCC(=O)OCC(O)COC(=O)CCCCCCC/C=C\CCCCCCCC,,> 10 µM,> 10 µM,
0.8 µM,,,CCCCCCCCCC(=O)O[C@@]12C[C@@H](C)[C@@]3(O)[C@@H](C=C(CO)C[C@]4(O)C(=O)C(C)=C[C@@H]34)[C@@H]1C2(C)C,95.3%,> 10 µM,> 10 µM,
2.1 µM,,,CCCCCCCC(=O)O[C@@]12C[C@@H](C)[C@@]3(O)[C@@H](C=C(CO)C[C@]4(O)C(=O)C(C)=C[C@@H]34)[C@@H]1C2(C)C,109.6%,> 10 µM,> 10 µM,
,,,CCCCCCC[C@@H](O)[C@@H](O)/C=C/C=C/C(=O)O[C@@H]1[C@@H](C)[C@@]2(O)[C@@H](C=C(CO)C[C@]3(O)C(=O)C(C)=C[C@@H]23)[C@@H]2C(C)(C)[C@]12OC(C)=O,106%,> 10 µM,> 10 µM,10.5%
,,,CCCCCCC[C@H](O)[C@@H](O)/C=C/C=C/C(=O)O[C@@H]1[C@@H](C)[C@@]2(O)[C@@H](C=C(CO)C[C@]3(O)C(=O)C(C)=C[C@@H]23)[C@@H]2C(C)(C)[C@]12OC(C)=O,107.1%,> 10 µM,> 10 µM,9.2%
> 10 µM,,74.5%,CCCCCCCC/C=C\CCCCCCCC(=O)OCC(CO)OC(=O)CCCCCCCCCCCCCCC (stereo unspecified),,> 10 µM,> 10 µM,
3.3 µM,1.8 µM,,O=c1cc(N2CCOCC2)oc2c(-c3ccccc3)cccc12 [LY-294002],,,,
,,,CCCCCCCCCCCCCC(=O)O[C@@H]1[C@@H](C)[C@@]2(O)[C@@H](C=C(CO)C[C@]3(O)C(=O)C(C)=C[C@@H]23)[C@@H]2C(C)(C)[C@]12OC(C)=O [PHORBOL MYRISTATE ACETATE],102.7%,,,44.2%

SMILES,IC50 [4],IC50 [5],Activity [7],Activity [1],IC50 [2],IC50 [3],Activity [6]
CC(=O)O[C@@]12[C@H](OC(=O)/C=C/C=C/C=O)[C@@H](C)[C@@]3(O)[C@@H](C=C(CO)C[C@]4(O)C(=O)C(C)=C[C@@H]34)[C@@H]1C2(C)C,2.7 µM,,,106.1%,> 10 µM,> 10 µM,
CCCCCCCC/C=C\CCCCCCCC(=O)OCC1=C[C@H]2[C@@H]3C(C)(C)[C@]3(OC(C)=O)C[C@@H](C)[C@]2(O)[C@@H]2C=C(C)C(=O)[C@@]2(O)C1,> 10 µM,,,18.1%,> 10 µM,> 10 µM,
